Assay outcomes from PubChem BioAssay.
Only some compounds are listed: those with a hit (about 2.9% of all), similar ones and a draw of the others.
TRPC4 block = inhibitors of mouse TRPC4 channel | Q9QUQ5 | actives 0.39% (n = 300,000) | HEK293 TRPC4beta/mu-opioid, DAMGO-evoked Fluo4 calcium flux; active compounds read low | AID 2247 | B-score at 10 µM;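 active = B-score over 3 SD under the library average, no early fluorescence shift, positive overall ratio signal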
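material = TRPC4beta/mu-opioid receptor HEK293 cell line | probe or stimulus = sequential submaximal and maximal DAMGO stimulation | compound dosing = one concentration per compound | measured by = Fluo4 Ca2+ flux fluorescence | evaluation = integrated fluorescence ratio relative to baseline, converted to per-well B score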
TRPC4 potent = allosterically enhances the mouse TRPC4 cation channel. Q9QUQ5. HEK293 TRPC4beta/mu-opioid, DAMGO EC20, Fluo-4 Ca2+ flux; active compounds read high. B-score at 10 µM. actives 0.42% (n = 310,000). AID 2227;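 active = B-score of calcium response area above 5 SD of library B-scores, with initial fluorescence ratio within 5 SD of library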;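 note: B-score of integrated fluorescence ratio over time as area under calcium response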
Kir21 inh = inhibitors of mouse Kir2.1 inward-rectifier potassium channel; P35561; actives 0.85% (n = 310,000); HEK293-Kir2.1, FluxOR thallium flux fluorescence; active compounds read low; B-score at 10 µM;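 active = fluorescence ratio B-score at or below minus 3 SD of library scores, with starting-brightness B-score within 2 SD, cut at about -4.2 in these data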;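 note: channel flux triggered by added potassium and thallium sulfate stimulus; B-score of peak minus minimum fluorescence over baseline after thallium stimulus; more negative B-score means stronger Kir2.1 block with less thallium influx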
TRPC4 agonist = TRPC4 (mouse) channel activation. HEK293 TRPC4beta/mu-opioid, Fluo4 calcium fluorescence; active compounds read high. B-score at 10 µM. actives 0.49% (n = 310,000). AID 2237;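 active = B-score above 5 SD of library B-scores, and initial fluorescence ratio not above library mean plus 5 SD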;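 note: positive B-score marks a calcium rise read as TRPC4 activation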
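Assay system: HEK293 cells stably co-expressing mouse TRPC4beta and mu-opioid receptor / Timing: Fluo4 dye loading 45 min at room temperature, 110 s recording / Signal: Fluo4 calcium-sensitive dye fluorescence, kinetic, 1 Hz baseline / Read-out: integrated baseline-normalised fluorescence ratio, converted to per-well B score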
TRPC6 inhibitor = blocks the mouse TRPC6 cation channel. HEK293-TRPC6, membrane potential dye, ACh-evoked depolarization; active compounds read low. B-score at 10 µM. actives 1.1% (n = 310,000). AID 2553;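 active = B-score under library mean minus 3 SD, initial fluorescence not abnormally high, positive integrated signal ratio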;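 note: B-score derived from integrated fluorescence ratio over the kinetic read; more negative B-score means stronger inhibition of depolarization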
TRPC6 activator = activators of mouse TRPC6 channel; HEK293-TRPC6 membrane potential dye fluorescence; active compounds read high; Q61143; B-score at 10 µM; actives 0.13% (n = 310,000);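 active = B-score of the integrated fluorescence ratio above library mean plus 3 SD, and starting fluorescence ratio within library mean plus 5 SD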;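 note: higher score means more depolarization so channel activation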
TRPC4 spec 2 = second selectivity test of TRPC6 inhibitors: effect on mouse TRPC4; shares compounds with TRPC6 inhibitor; HEK293 TRPC4/MOR, membrane potential dye fluorescence; channel activated by saturating DAMGO dose; inhibition, % at 10 µM; actives 42% (n = 920);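 active = compounds whose fluorescence signal differed from control wells by over 3 SD, either direction, in both duplicate plates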
TRPC4 spec = tests whether TRPC6 inhibitors also affect mouse TRPC4; shares compounds with TRPC6 inhibitor; HEK293 TRPC4/mu-opioid, membrane potential fluorescence; activity change, negative = inhibition, % at 10 µM; actives 61% (n = 920); AID 2777;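 active = rise or fall in signal beyond 3 SD of buffer-only wells in both replicate plates, either sign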;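 note: integrated kinetic ratio of fluorescence range over baseline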
HEK293 MPD ctr 2-1 = parental HEK293 nonspecific activity of TRPC6 inhibitors, second screen. shares compounds with TRPC6 inhibitor. parental HEK293 membrane potential dye fluorescence; maximal acetylcholine challenge after compound addition. signal change vs control, % at 10 µM. actives 31% (n = 920). AID 2779;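 active = membrane potential signal moving either way by over 3 SD of the maximum-effect control, in both duplicate plates, meaning non-specific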
HEK293 MPD ctr-1 = counter-screen for TRPC6 inhibitors: effect in parental HEK293 cells. actives 60% (n = 920). shares compounds with TRPC6 inhibitor. parental HEK293 membrane potential dye fluorescence. membrane potential signal change, % at 10 µM;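 active = membrane potential signal shifting up or down by more than 3 SD of buffer-only wells, on both duplicate plates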
HEK293 MPD ctr-2 = counter-screen for TRPC6 modulators: effect in parental HEK293 cells; membrane potential signal change, % at 10 µM; shares compounds with TRPC6 inhibitor; membrane potential dye fluorescence; actives 51% (n = 2,400);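 active = membrane potential signal moves up or down beyond 5 SD from buffer-only wells, on both duplicate plates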
HEK293 MPD ctr 2-2 = second counter-screen for TRPC6 modulators: effect in parental HEK293 cells | actives 14% (n = 2,400) | AID 488926 | membrane potential dye fluorescence; after compound, maximal acetylcholine stimulation | inhibition, % at 10 µM | shares compounds with TRPC6 inhibitor;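 active = membrane potential signal drops by more than 5 SD from the mean control signal, in both duplicate plates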;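 note: plate controls were acetylcholine ECmax control wells for no effect and buffer only wells for full effect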
TRPC4/MOR mod = mouse TRPC4 off-target activity of TRPC6 modulators. shares compounds with TRPC6 inhibitor. HEK293 TRPC4/mu-opioid, membrane potential fluorescence. percent change from control (negative = decrease, positive = increase), % at 10 µM. actives 69% (n = 2,400). AID 488927;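 active = membrane potential signal moved up or down beyond 5 SD of buffer control wells, in both duplicate plates, actives on both sides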;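 note: plate controls were assay buffer wells for no effect and DAMGO maximal-effect wells for full effect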
TRPC4/MOR inh 2 = mouse TRPC4 off-target activity of TRPC6 modulators, second screen; shares compounds with TRPC6 inhibitor; HEK293 TRPC4/mu-opioid, membrane potential dye fluorescence; stimulated with maximal-effect DAMGO; inhibition, % at 10 µM; actives 55% (n = 2,400);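 active = drop in membrane potential signal beyond 5 SD of the control wells in both duplicate plates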;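 note: TRPC4 counter screen for TRPC6 hits run under conditions tuned for TRPC6 not TRPC4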
TRPC6 block conf = mouse TRPC6 inhibitor confirmation; shares compounds with TRPC6 inhibitor; HEK293-TRPC6, membrane potential dye, ACh-evoked depolarization; inhibition, % at 10 µM; actives 43% (n = 3,300); AID 488960;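 active = fluorescence ratio falls more than 5 SD below the full-stimulation control mean, in both duplicate runs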;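 note: integrated fluorescence ratio of peak minus minimum over baseline after agonist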
TRPC6 act conf = mouse TRPC6 activator confirmation. AID 488961. activation, % at 10 µM. shares compounds with TRPC6 inhibitor. actives 11% (n = 2,800). HEK293-TRPC6 membrane potential dye fluorescence, FDSS;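 active = ratio signal rise beyond 5 SD above unstimulated control wells' mean, seen in both duplicate runs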;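 note: plate controls were buffer EC0 wells for no effect and acetylcholine ECmax response for full effect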
* marks the source's active call; other numbers are inactive results; i = inactive; nt = no result shown; ! = not confirmed by another sample.

SMILES | TRPC4 block | TRPC4 potent | Kir21 inh | TRPC4 agonist | TRPC6 inhibitor | TRPC6 activator | TRPC4 spec 2 | TRPC4 spec | HEK293 MPD ctr 2-1 | HEK293 MPD ctr-1 | TRPC6 block conf | TRPC6 act conf | others
O=C(CSc1nnc(-c2ccccc2F)n1C1CCCCC1)N1CCCC1 | i | i | -0.01 | i | i | i | nt | nt | nt | nt | nt | nt
Cc1c(Br)c([N+](=O)[O-])nn1C(C)C(=O)N1CCc2ccccc2C1 (stereo not drawn) | i | i | -2.35 | i | -5.98* | i | nt | nt | nt | nt | 80.0%* | i | HEK293 MPD ctr-2=i;HEK293 MPD ctr 2-2=93.0%*;TRPC4/MOR mod=19.0%*;TRPC4/MOR inh 2=i
Cc1cc(/C=C2\NC(=S)N(C)C2=O)ccc1N1CCCC1 | i | i | -0.82 | 49* | i | 33.8* | nt | nt | nt | nt | i | 33.0%* | HEK293 MPD ctr-2=i;HEK293 MPD ctr 2-2=i;TRPC4/MOR mod=132.0%*;TRPC4/MOR inh 2=i
COc1ccc(-c2nnc3sc(C4CCCCC4)nn23)cc1OC | i | i | 0.62 | i | i | 12.5* | nt | nt | nt | nt | i | 85.5%* | HEK293 MPD ctr-2=144.0%*;HEK293 MPD ctr 2-2=i;TRPC4/MOR mod=40.5%*;TRPC4/MOR inh 2=i
CCCCc1nnc(NC(=O)c2ccc3c(=O)n4c(nc3c2)CCC4)s1 | i | i | 0.16 | i | -7.42* | i | i | -15.2%* | i | -130.5%* | i | i
CC(C)COc1ccc(C(=O)OC2CC(C)(C)OCC2CN(C)C)cc1 (stereo not drawn) | i | i | -3.24 | i | i | 13.9* | nt | nt | nt | nt | i | 135.5%* | HEK293 MPD ctr-2=300.0%*;HEK293 MPD ctr 2-2=i;TRPC4/MOR mod=46.5%*;TRPC4/MOR inh 2=41.5%*
O=C(c1ccccc1Br)N1CCc2c([nH]c3ccccc23)C1 | i | i | 0.13 | i | i | i | nt | nt | nt | nt | nt | nt
Cn1nc([N+](=O)[O-])c(C(C#N)c2ccccn2)c(Cl)c1=O (stereo not drawn) | i | i | -2.97 | i | i | i | nt | nt | nt | nt | nt | nt
Cc1ccc2nc(NCCCN3CCOCC3)c(C=NCCCN3CCOCC3)c(=O)n2c1 | i | i | -2.23 | i | -8.91* | i | nt | nt | nt | nt | 63.5%* | i | HEK293 MPD ctr-2=-350.5%*;HEK293 MPD ctr 2-2=79.5%*;TRPC4/MOR mod=-66.5%*;TRPC4/MOR inh 2=53.0%*
C/C=C/c1ccc(OCCCCOc2c(OC)cccc2OC)c(OC)c1 | i | i | 0.68 | i | i | i | nt | nt | nt | nt | nt | nt
Cc1ccc2nc3c(cc(C(=O)NCCc4ccccc4)c(=N)n3CCN3CCOCC3)c(=O)n2c1 | i | i | 0.99 | i | i | i | nt | nt | nt | nt | nt | nt
